Experimental data taken from PubChem BioAssay AID1496 (Sanford-Burnham Center for Chemical Genomics, 2009).
Several values for one entry are separate records, joined by “and”; a condition that tells them apart may be missing. Identical values can stand only once. In all, about 220,000 compounds went through this assay and about 990 (0.45%) were called active. This is one part of a sample in which actives are shown more often than they occur.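 How the source made its calls: active means inhibition over about 50% at 20 µM in the single-dose screen (limit read from the data); inactive means the rest.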 The source holds several records for some structures; these can differ, active in one and inactive in another.

target: Runt-related transcription factor 1 (Homo sapiens) + Core-binding factor subunit beta (Homo sapiens) (UniProt Q01196+Q13951); experiment: inhibitors of RUNX1 Runt–CBFb binding, primary screen, biochemical, FRET, Cerulean-Runt, Venus-CBFb, uHTS (AID 1496); conditions: Cerulean-Runt/Venus-CBFb FRET ratio 530/480, 1 h; at 20 µM; stronger effect = higher value;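 further: 0% = DMSO wells and 100% = excess unlabeled CBFb competitor control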
In short: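 Measured by: fluorescence energy transfer, 422 nm excitation, 530/480 nm emission; test system: Cerulean-tagged RUNX1 Runt domain (FRET donor) fusion protein; buffer or medium: Tris pH 7.5 buffer with BSA; compound: one dose, 20 µM compound, 1% DMSO; times: two 1 h room-temperature incubations shielded from light; benchmarks: unlabeled CBFb 5 µM, positive control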

Sequence of Runt-related transcription factor 1 (Homo sapiens) + Core-binding factor subunit beta (Homo sapiens) (Q01196 whole entry, looked up, the tested form may be a part): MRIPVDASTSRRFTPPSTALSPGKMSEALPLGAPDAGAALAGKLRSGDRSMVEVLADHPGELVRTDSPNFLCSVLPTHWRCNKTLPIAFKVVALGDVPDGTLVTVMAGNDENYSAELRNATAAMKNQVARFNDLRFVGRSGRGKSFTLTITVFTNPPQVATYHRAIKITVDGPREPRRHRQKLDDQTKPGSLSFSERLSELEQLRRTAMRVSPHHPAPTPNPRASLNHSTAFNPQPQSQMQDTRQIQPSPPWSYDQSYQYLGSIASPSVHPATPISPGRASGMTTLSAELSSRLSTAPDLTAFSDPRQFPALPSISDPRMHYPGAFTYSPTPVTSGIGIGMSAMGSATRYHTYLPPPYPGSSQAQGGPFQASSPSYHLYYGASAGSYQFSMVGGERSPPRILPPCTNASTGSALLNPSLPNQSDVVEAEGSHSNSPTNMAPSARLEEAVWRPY
Sequence of Runt-related transcription factor 1 (Homo sapiens) + Core-binding factor subunit beta (Homo sapiens) (Q13951 whole entry, looked up, the tested form may be a part): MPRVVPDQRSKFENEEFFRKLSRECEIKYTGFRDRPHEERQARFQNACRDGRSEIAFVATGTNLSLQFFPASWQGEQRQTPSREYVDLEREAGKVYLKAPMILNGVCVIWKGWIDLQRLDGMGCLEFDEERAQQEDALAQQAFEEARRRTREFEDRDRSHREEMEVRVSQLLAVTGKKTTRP

SMILES	inhibition
Cc1ccc(NS(=O)(=O)c2ccc(N/N=C/c3ccccc3OCC(=O)O)c([N+](=O)[O-])c2)c(C)c1	-12.7% (inactive)
CC(C)C[C@H](CO)Nc1nc(N(C)c2cccc(Cl)c2)c2ncn(C(C)C)c2n1	-4.6% (inactive)
CC(C)Cn1c(N)c(C(=O)NCc2cccs2)c2nc3ccccc3nc21	16.3% (inactive)
CC(=O)Oc1ccc2c(C)c(CC(C)O)c(=O)oc2c1 (stereo not drawn)	52.3% (active)
O=C(/C=C/c1ccc2c(c1)OCCO2)c1ccc(O)cc1	-2.3% (inactive)
CCCCN1C(=O)/C(=C/C=C2/C=Cc3ccccc3N2CC)SC1=S	27.9% (inactive)
Cn1nc(C(F)(F)F)c(-c2ccc(F)cc2)c1NC(=O)CSCC(=O)O	3.4% (inactive)
CCOc1ccc2sc(NS(=O)(=O)c3ccc(N)cc3)nc2c1	0.7% (inactive)
O=[N+]([O-])c1cccc(-c2nnc3c4ccccc4c4ccccc4n23)c1	4.4% (inactive)
COc1cccc(CC(=O)Nc2ccc(-c3csc(C)n3)cc2)c1	-1.8% (inactive)
S=C(c1ccc(-c2ccccc2)o1)N1CCCCC1	21% (inactive)
COc1ccc(/C=N/NS(=O)(=O)c2ccc(NC(C)=O)cc2)cc1	0.8% (inactive)
CCCCN(CCCC)CC(O)Cn1c2ccccc2c(=O)c2ccccc21 (stereo not drawn)	80.3% (active)
O=C(O)c1ccccc1C(=O)Nc1ccccc1[N+](=O)[O-]	-1.2% (inactive)
COC(=O)c1ccc(C(=O)OC)c(NC(=S)N2CCN(c3ccc(F)cc3)CC2)c1	8.1% (inactive)
CC(/C=C/c1ccco1)=N/NC(=O)C1COc2ccccc2O1 (stereo not drawn)	2.3% (inactive)
COC(=O)C1=C(C)OC(N)=C(C#N)C1c1cc(OC)ccc1OC (stereo not drawn)	-2.5% (inactive)
O=C(Oc1ccccc1)Oc1ccc2c(c1)oc(=O)c1ccccc12	-1% (inactive)
Fc1cc(F)c2nc(Nc3nc4c(F)cccc4s3)sc2c1	0.3% (inactive)
CCN1C(=O)/C(=C2/Sc3ccccc3N2CCCS(=O)(=O)O)SC1=S	44.8% (inactive) and 56.4% (active)
O=C(CNCc1cccs1)Nc1cc(S(=O)(=O)N2CCCC2)ccc1Cl	4.6% (inactive)

SMILES	inhibition
Cc1ccc2c(CSc3nncs3)cc(=O)oc2c1	3.7% (inactive)
CSC1=NC2(C)CCCCC2C12C=CC(=O)C=C2 (stereo not drawn)	2.8% (inactive)
CSc1nc(-c2ccco2)nn1C(=O)c1ccccc1Cl	-3.7% (inactive)
CCc1nc(NCCO)c(C#N)c2c1CCCC2	-0.2% (inactive)
CN1CCN(Cc2c(O)ccc3c2oc(=O)c2ccccc23)CC1	-1.7% (inactive)
Cc1cc(C)n(CC(C)NCc2c(C(=O)N3CCOCC3)nc3c(C)cccn23)n1 (stereo not drawn)	0.6% (inactive)
O=C1CCCCC1C(=O)c1ccccc1 (stereo not drawn)	1.7% (inactive)
COCCCn1c(CCC(=O)O)ccc1-c1ccc(F)cc1	3.3% (inactive)
CCOC(=O)c1c(NC(=O)NC(C)(C)C)sc2c1CCN(C)C2	4.1% (inactive)
CCOC(=O)c1c(NC(=S)Nc2ccccc2C)sc2c1CCC2	10.3% (inactive)
Cc1cc(C)c(C#N)c(SCc2[nH]nc3c2C(c2ccccc2)C(C#N)=C(N)O3)n1 (stereo not drawn)	-1.5% (inactive)
O=C(O)/C=C/c1ccc2c(c1)OCCO2	1.9% (inactive)
O=c1c2cc(-c3ccccc3)sc2nc2n1N=C(c1cccs1)CS2	-2.4% (inactive)
NC(=O)COc1ccc2c3c(c(=O)oc2c1)CCCCC3	1.7% (inactive)
COC(=O)Cn1c(=NC(=O)c2cc(OC)c(OC)c(OC)c2)sc2cc(OC)ccc21	-1.4% (inactive)
COc1cccc2c(=O)n(CC(=O)N3CCCCCC3)ccc12	0.5% (inactive)
CN(C)CCCn1c(N)c(C#N)c2nc(C#N)c(C#N)nc21	42.7% (inactive)
CCCN1C2=C(C(=O)CCC2)C(c2ccc(O)c(Br)c2)C2=C1CCCC2=O	53.1% (active)
CNC(=O)c1cc2c(ccc3ccccc32)oc1=N	108% (active)
O=c1oc2c(CN3CCCCC3)c(O)ccc2c2c1CCCCC2	72.8% (active)
COC(=O)c1cc(NC(=O)c2cc(C(C)(C)C)nn2Cc2cccc(C)c2)ccc1N1CCOCC1	-4% (inactive)

SMILES	inhibition
Cc1cc(C)c2c3c(sc2n1)C(c1ccccc1)C(C#N)=C(N)O3 (stereo not drawn)	66.6% (active)
COc1ccc2oc(=O)c(C(=O)N3CCCC3)cc2c1	2% (inactive)
N#CC1=C(N)N(c2ccccc2)C2=C(C(=O)CCC2)C1c1ccccc1 (stereo not drawn)	6.6% (inactive)
COc1ccc(-c2csc3ncnc(Oc4ccc5c(C)cc(=O)oc5c4)c23)cc1	-0.5% (inactive)
C=CCNC(=S)NNC(=O)c1cc(Cl)ccc1OC	0.2% (inactive)
CC(C)(C)c1nnc(NC(=O)C2c3ccccc3Oc3ccccc32)s1	21% (inactive)
O=C(NCc1ccco1)C1CCCN(S(=O)(=O)c2ccccc2)C1 (stereo not drawn)	-0.1% (inactive)
CC(C)c1c(O)nc(SCCOc2ccc(Cl)cc2)[nH]c1=O	0.6% (inactive)
Cc1cc(Nc2ccc(Cl)cc2)nc(N2CCOCC2)n1	0.3% (inactive)
Nc1nc(NCC2CCCO2)nc(Nc2ccccc2F)c1[N+](=O)[O-] (stereo not drawn)	-3.8% (inactive)
COC(=O)c1noc(C)c1-c1ccnn1C(=O)c1ccc(Cl)cc1	0% (inactive)
COc1ccc2c(CN3CCN(S(=O)(=O)c4cccs4)CC3)cc(=O)oc2c1	-1.9% (inactive)
CCOC(=O)c1cc2c(=O)n3ccccc3nc2n(CC(C)C)c1=NC(=O)c1c(-c2c(F)cccc2Cl)noc1C	64.1% (active)
COc1ccc(CNC(=O)c2cc3c(=O)n4ccccc4nc3n(CC3CCCO3)c2=N)cc1 (stereo not drawn)	85.6% (active)
COc1ccc2oc(=O)c(C(=O)O)cc2c1	3.3% (inactive)
COc1ccc(Br)c2c1C(=O)CC2	-4% (inactive)
NNC(=O)c1cccc(COCC(F)(F)C(F)F)c1	-0.3% (inactive)
COC(=O)C1=CN(C)C=C(C(=O)OC)C1c1ccc(Cl)cc1Cl	110% (active)
COc1cccc(C(=O)c2cc3ccc(O)cc3oc2=O)c1	126% (active)
Cc1ccc(-c2cn3cc(C)ccc3n2)cc1	-4.5% (inactive)
O=C(O)CCc1cccnc1	-0.7% (inactive)
